IMP-1 inh: IMP-1 metallo-beta-lactamase inhibitors, primary screen, biochemical, epi-absorbance readout, Pseudomonas aeruginosa enzyme; metallo-beta-lactamase IMP-1 (Pseudomonas aeruginosa); hit rate 0.45% among 290,000; purified IMP-1, nitrocefin hydrolysis, epi-absorbance fluorescence; inhibition, % at 5.6 µM;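 active = inhibition above the mean plus 3 SD of all compounds in the same screening run, cut at about 4.5% in these data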;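 note: 0% = IMP-1 with DMSO and 100% = DMSO wells lacking enzyme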
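System: Purified recombinant IMP-1 metallo-beta-lactamase enzyme | Measured by: Fluorescence quenching readout, ex 480/em 530 nm | Replication: Singlicate | Incubation: 15 min preincubation plus 25 min reaction at 25 °C | Evaluation: Percent inhibition from optical density relative to buffer-blank wells | Benchmarks: DMSO with and without IMP-1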
NS3 helicase inh: inhibitors of HCV NS3 helicase, primary screen, biochemical, Cy5 molecular beacon fluorescence; NS3 helicase DNA unwinding; inhibition, % at 10.9 µM; hit rate 0.56% among 290,000; AID 1800, 2009;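 active = inhibition above the mean of all tested compounds plus 3 SD, set per campaign, cut at about 35% in these data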;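 note: 0% = DMSO wells and 100% = thioflavine S control wells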
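Compound dosing – single dose, 10.9 µM nominal final, DMSO 0.8% final · System – NS3 helicase fragment of HCV · Buffer or medium – MOPS pH 6.5, MgCl2, DTT, Tween20, BSA · Signal – Cy5 beacon fluorescence read at start and 1 h · Also added – annealed dual-labelled DNA beacon duplex, ATP-started · Schedule – 1 h at 25 °C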
DNA FID counter: compounds displacing fluorescent DNA intercalator, primary screen, artefact control for HCV NS3 helicase inhibitor project, biochemical, FID fluorescence | AID 1845, 2009 | inhibition, % at 7.9 µM | DNA fluorescent intercalator displacement | hit rate 0.17% among 290,000; in the data active = inhibition above about 37%;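 note: 0% = vehicle and 100% = reference compound; higher means more ethidium bromide displaced from hairpin DNA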
SUMO HTRF inh: inhibitors of in vitro SUMOylation cascade, primary screen, biochemical, HTRF, uHTS; AID 2006, 2009; HTRF SUMOylation assay, SAE1/SAE2 + UBC9; inhibition, % at 35 µM; hit rate 0.36% among 290,000; in the data active = inhibition above about 50%, passing the limit was not always enough
Target sequence (P63279 whole entry, looked up): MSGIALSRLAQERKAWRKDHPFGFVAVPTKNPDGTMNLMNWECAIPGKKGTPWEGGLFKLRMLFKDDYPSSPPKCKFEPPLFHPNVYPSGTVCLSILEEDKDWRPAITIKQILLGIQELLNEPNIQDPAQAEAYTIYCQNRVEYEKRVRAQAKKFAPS
VIM-2 inhibitor: VIM-2 metallo-beta-lactamase inhibitors, primary screen, biochemical, epi-absorbance readout, Pseudomonas aeruginosa enzyme | purified VIM-2, nitrocefin hydrolysis, epi-absorbance fluorescence | inhibition, % at 5.6 µM | hit rate 0.89% among 290,000;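 active = inhibition above the mean of all tested compounds plus 3 SD, cutoff set per screening run, cut at about 7.5% in these data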;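 note: red hydrolysis product quenches plate fluorescence so inhibitors raise well fluorescence; 0% = enzyme with DMSO and 100% = DMSO without enzyme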
An asterisk follows results filed as active. Shown are actives, neighbours in structure and some others; about 2.1% of the full set was active somewhere.

Screening CCOC(=O)c1cnc(-n2nc(C)cc2C)nc1Nc1ccccc1OC returned IMP-1 inh -5, NS3 helicase inh 4, DNA FID counter -4, SUMO HTRF inh 6 and VIM-2 inhibitor -2.
Screening CCC(=O)c1ccc(OCCn2cncn2)cc1 returned IMP-1 inh -5, NS3 helicase inh -1, DNA FID counter -1, SUMO HTRF inh -2 and VIM-2 inhibitor -2.
Screening Cc1cc(=O)oc2cc(OCC(=O)NC3CCN(Cc4ccccc4)CC3)ccc12 returned IMP-1 inh -2, NS3 helicase inh 7, DNA FID counter 9, SUMO HTRF inh 18 and VIM-2 inhibitor 4.
`Cc1c(C(=O)Nc2cc(F)ccc2F)sc2nc3n(c(=O)c12)CCCCC3` gave IMP-1 inh 1, NS3 helicase inh -3, DNA FID counter 5 and VIM-2 inhibitor 0.
CN(C)CCCN(C(=O)c1cc(-c2cccs2)nc2ccccc12)c1nc2ccc(F)cc2s1 was read as IMP-1 inh -1, NS3 helicase inh -38, DNA FID counter 40*, SUMO HTRF inh 5 and VIM-2 inhibitor -2.
O=C(Cn1cc([N+](=O)[O-])nc1[N+](=O)[O-])N1CCN(c2ccccc2)CC1 was read as IMP-1 inh -1, NS3 helicase inh -10, DNA FID counter 2, SUMO HTRF inh 11 and VIM-2 inhibitor -3.
For O=C(CSc1nnc(NC(=O)c2ccccc2Cl)s1)Nc1ccc2c(c1)oc1ccccc12 the results were IMP-1 inh -1, NS3 helicase inh -1, DNA FID counter -3, SUMO HTRF inh 42 and VIM-2 inhibitor 1.
For NCc1cc2c3c(c1)CCCN3CCC2 the results were IMP-1 inh -2, NS3 helicase inh -10, DNA FID counter 31, SUMO HTRF inh 31 and VIM-2 inhibitor 9.0*.
Screening CCn1c(SCC(=O)Nc2cc(C(C)(C)C)nn2-c2ccccc2)nnc1-c1cccs1 returned IMP-1 inh 0, NS3 helicase inh 7, DNA FID counter -32, SUMO HTRF inh 7 and VIM-2 inhibitor -2.
For COc1ccccc1/C=C1\SC(=S)N(CCC(=O)Nc2cccc(O)c2)C1=O the results were IMP-1 inh -3, NS3 helicase inh 1, DNA FID counter -3, SUMO HTRF inh -8 and VIM-2 inhibitor -1.
COc1ccc(NC2CCCN(C(=O)C3(C)CCCCC3)C2)cc1OC (stereo not given) was read as IMP-1 inh -1, NS3 helicase inh 0, DNA FID counter -19, SUMO HTRF inh -10 and VIM-2 inhibitor -3.
Screening CCC(C(=O)O)n1c2ccccc2c2cn[nH]c(=O)c21 (stereo not given) returned IMP-1 inh -2, NS3 helicase inh 10, DNA FID counter -7, SUMO HTRF inh -2 and VIM-2 inhibitor -3.
`Cc1ccc(NC(=O)CC2(CC(=O)O)CCCC2)c(C)c1` gave IMP-1 inh -1, NS3 helicase inh -4, DNA FID counter -4, SUMO HTRF inh 20 and VIM-2 inhibitor 0.
`CCOC(=O)c1c(CC(C)C)csc1/N=C/C1C(=O)CC(C)(C)CC1=O` gave IMP-1 inh 9.1*, NS3 helicase inh 19, DNA FID counter -12, SUMO HTRF inh -5 and VIM-2 inhibitor -2.
Screening COc1ccc(C(C(=O)NC2CCCC2)N(C(=O)c2ccco2)c2cc3c(cc2C(C)=O)OCO3)cc1 (stereo not given) returned IMP-1 inh -2, NS3 helicase inh -2, DNA FID counter -37, SUMO HTRF inh -3 and VIM-2 inhibitor -1.
Screening CC(C)(C)C1CCc2c(sc(NC(=O)c3cc(C4CC4)on3)c2C#N)C1 (stereo not given) returned IMP-1 inh 4.9*, NS3 helicase inh 0, DNA FID counter -3, SUMO HTRF inh 7 and VIM-2 inhibitor -5.
`COc1cc(C2C=C(c3cccs3)Nc3ncnn32)cc(OC)c1OC` (stereo not given) gave IMP-1 inh -1, NS3 helicase inh -4, DNA FID counter -8, SUMO HTRF inh 53* and VIM-2 inhibitor 2.
Screening CC1=NN(c2ccc(C)c(C)c2)C(=O)/C1=C/c1ccc2c(c1)n(C)c(=O)n2C returned IMP-1 inh -4, NS3 helicase inh 3, DNA FID counter -5, SUMO HTRF inh 85* and VIM-2 inhibitor -2.
`Cc1ccc(C(=O)N/C(=C\c2ccc(Cl)cc2)C(=O)NCCN2CCOCC2)cc1` gave IMP-1 inh -3, NS3 helicase inh -10, DNA FID counter 5, SUMO HTRF inh 16 and VIM-2 inhibitor -3.
For C#CCOCCOCCOCCNc1nc(N2CCN(C(=O)[C@H](CCCCN)n3cc([C@@H](N)C(C)CC)nn3)CC2)nc(N2CCN(C(=O)[C@H](CCCCN)n3cc([C@@H](N)CC(C)C)nn3)CC2)n1 (stereo not given in full) the results were IMP-1 inh -5, NS3 helicase inh -60, DNA FID counter 62*, SUMO HTRF inh 1 and VIM-2 inhibitor -2.
`CCOC(=O)c1c(NC(=O)CN(C)C2CCN(C)CC2)sc(C(=O)Nc2ccccc2)c1C` gave IMP-1 inh -1, NS3 helicase inh -78, DNA FID counter 37*, SUMO HTRF inh -5 and VIM-2 inhibitor 1.
For Cc1nn(-c2ccccc2)c2c1c(C)c(CCC(=O)N1CCOCC1)c(=O)n2C the results were IMP-1 inh -2, NS3 helicase inh -10, DNA FID counter -44, SUMO HTRF inh 18 and VIM-2 inhibitor 10*.
COc1ccc(CCNC(=O)CCS(=O)(=O)c2ccc3nc(C)sc3c2)cc1OC was read as IMP-1 inh -1, NS3 helicase inh 10, DNA FID counter -24, SUMO HTRF inh 3 and VIM-2 inhibitor -2.
Screening Cc1cc(C)nc(-n2nc(C)cc2NC(=O)CN2CCCC2)n1 returned IMP-1 inh -4, NS3 helicase inh -1, DNA FID counter -4, SUMO HTRF inh 30 and VIM-2 inhibitor 2.
Screening CN(Cc1c(O)ccc2c1oc(=O)c1ccccc12)C1CCCCC1 returned IMP-1 inh 1, NS3 helicase inh 4, DNA FID counter 11, SUMO HTRF inh 18 and VIM-2 inhibitor 8.7*.
For CC(=O)Nc1ccc(NC(=O)c2ccc(NC(=O)c3ccccc3)cc2)cc1 the results were IMP-1 inh -1, NS3 helicase inh 3, DNA FID counter -9, SUMO HTRF inh 25 and VIM-2 inhibitor 1.
For Cc1c(C)c2ccc(OCC(=O)NC3CCN(Cc4ccccc4)CC3)cc2oc1=O the results were IMP-1 inh -3, NS3 helicase inh 2, DNA FID counter 9, SUMO HTRF inh 6 and VIM-2 inhibitor 12*.
`CN(Cc1ccc(Cl)cc1)C(=O)c1ccc2ccccc2n1` gave IMP-1 inh -2, NS3 helicase inh -7, DNA FID counter -34, SUMO HTRF inh -5 and VIM-2 inhibitor -1.
Screening Cc1c(OC(C)C(=O)NCCCN2CCOCC2)ccc2c3c(c(=O)oc12)CCCC3 (stereo not given) returned IMP-1 inh -1, NS3 helicase inh -3, DNA FID counter 10 and VIM-2 inhibitor 11*.
COc1nc2ccccc2nc1OC was read as IMP-1 inh -2, NS3 helicase inh 2, DNA FID counter -1, SUMO HTRF inh 6 and VIM-2 inhibitor -1.
